The structures appear in SMILES notation. Activity calls are given as the source filed them. The calls are words filed in the database; no cut-off is given here.

The target in experiment [1] is T1, Ectonucleoside triphosphate diphosphohydrolase 8 (Homo sapiens) (UniProt Q5MY95).
T1 sequence (whole entry): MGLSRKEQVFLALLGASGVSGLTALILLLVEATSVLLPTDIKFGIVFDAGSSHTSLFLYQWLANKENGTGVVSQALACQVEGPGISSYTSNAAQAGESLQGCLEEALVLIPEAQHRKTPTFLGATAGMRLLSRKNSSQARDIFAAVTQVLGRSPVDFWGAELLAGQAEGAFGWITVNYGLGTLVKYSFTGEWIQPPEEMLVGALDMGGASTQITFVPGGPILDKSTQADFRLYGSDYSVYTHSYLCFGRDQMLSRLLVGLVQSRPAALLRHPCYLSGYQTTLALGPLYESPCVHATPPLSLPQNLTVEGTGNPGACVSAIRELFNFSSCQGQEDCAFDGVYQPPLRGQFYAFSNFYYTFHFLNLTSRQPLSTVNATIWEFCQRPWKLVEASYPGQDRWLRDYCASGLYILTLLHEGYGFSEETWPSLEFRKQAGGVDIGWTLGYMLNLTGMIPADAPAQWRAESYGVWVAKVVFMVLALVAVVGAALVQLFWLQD
Nature of the experiment: Inhibition of human NTPDase8 at 100 uM using ATP as substrate preincubated for 3 mins followed by substrate addition measured after 10 mins by malachite green reagent-based assay. Summed up:
(§1)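 Compound at 100 μM, 3 min preincubation, 100 μM ATP, 10 min. Stopped with malachite green; Pi read at 630 nm. Blank with enzyme added after stop subtracted. Activity with ATP alone taken as 100%.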

The target in experiment [2] is T2, Ectonucleoside triphosphate diphosphohydrolase 2 (Homo sapiens) (UniProt Q9Y5L3).
T2 sequence (whole entry): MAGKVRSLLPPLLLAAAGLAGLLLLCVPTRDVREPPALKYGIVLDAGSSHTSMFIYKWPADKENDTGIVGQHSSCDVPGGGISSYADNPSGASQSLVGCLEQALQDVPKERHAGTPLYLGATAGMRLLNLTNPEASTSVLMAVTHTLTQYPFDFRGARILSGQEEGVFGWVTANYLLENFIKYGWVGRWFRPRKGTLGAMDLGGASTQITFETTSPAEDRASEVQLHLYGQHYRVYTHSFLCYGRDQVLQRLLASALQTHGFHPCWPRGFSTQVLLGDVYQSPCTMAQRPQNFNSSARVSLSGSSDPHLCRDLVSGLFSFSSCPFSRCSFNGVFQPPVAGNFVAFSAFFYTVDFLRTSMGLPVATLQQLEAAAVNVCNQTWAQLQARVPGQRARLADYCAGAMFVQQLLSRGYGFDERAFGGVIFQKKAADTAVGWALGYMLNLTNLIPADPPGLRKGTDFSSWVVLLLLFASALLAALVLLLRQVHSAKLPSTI
As to the kind of experiment: Inhibition of human NTPDase2 at 100 uM using ATP as substrate preincubated for 3 mins followed by substrate addition measured after 10 mins by malachite green reagent-based assay. Summed up:
as §1

The target in experiment [3] is P2Y purinoceptor 4 (Homo sapiens) (UniProt P51582). Nature of the experiment: Agonist activity at recombinant human P2RY4 expressed in AD293 cells assessed as increase in intracellular calcium levels by Fluo-4/AM dye-based spectrofluorometer. In kind it is functional, cell-based. Summed up: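 Human P2Y2, P2Y4 or P2Y6 receptor stably expressed in AD293 cells. Compound at 100 μM. Agonism read as change in intracellular calcium (Δ[Ca2+]i), with UDP or UTP as control.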
(Calcium flux is commonly read through the fluorescence of an indicator in the cells.)

The target in experiment [4] is T3, Ectonucleoside triphosphate diphosphohydrolase 1 (Homo sapiens) (UniProt P49961).
T3 sequence (whole entry): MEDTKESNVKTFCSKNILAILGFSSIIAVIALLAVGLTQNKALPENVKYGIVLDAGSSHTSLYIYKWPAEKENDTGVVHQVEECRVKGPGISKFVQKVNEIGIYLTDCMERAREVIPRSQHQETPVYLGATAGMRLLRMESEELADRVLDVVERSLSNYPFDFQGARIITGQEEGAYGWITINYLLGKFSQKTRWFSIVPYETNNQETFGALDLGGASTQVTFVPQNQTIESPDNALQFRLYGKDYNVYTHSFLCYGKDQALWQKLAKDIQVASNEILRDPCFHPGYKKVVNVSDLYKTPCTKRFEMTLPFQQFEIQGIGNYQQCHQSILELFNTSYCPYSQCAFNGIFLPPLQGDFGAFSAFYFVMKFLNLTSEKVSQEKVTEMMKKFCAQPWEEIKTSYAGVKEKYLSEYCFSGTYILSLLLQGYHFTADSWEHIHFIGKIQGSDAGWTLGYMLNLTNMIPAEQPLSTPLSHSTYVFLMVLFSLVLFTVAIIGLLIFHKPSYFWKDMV
As to the kind of experiment: Inhibition of human NTPDase1 at 100 uM using ATP as substrate preincubated for 3 mins followed by substrate addition measured after 10 mins by malachite green reagent-based assay. Summed up: as §1

Chain of P2Y purinoceptor 4 (Homo sapiens) (P51582 whole entry): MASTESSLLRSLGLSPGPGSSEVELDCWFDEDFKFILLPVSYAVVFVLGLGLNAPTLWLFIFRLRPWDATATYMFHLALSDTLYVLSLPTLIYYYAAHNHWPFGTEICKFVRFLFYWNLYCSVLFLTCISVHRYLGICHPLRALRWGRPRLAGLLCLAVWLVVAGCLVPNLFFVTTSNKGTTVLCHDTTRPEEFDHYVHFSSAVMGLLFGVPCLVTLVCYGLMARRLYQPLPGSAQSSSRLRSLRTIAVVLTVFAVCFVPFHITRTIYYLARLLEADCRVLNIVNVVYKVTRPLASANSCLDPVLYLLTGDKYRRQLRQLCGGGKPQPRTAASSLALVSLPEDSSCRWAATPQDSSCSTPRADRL

On to `O=c1ccn([C@@H]2O[C@H](COP(=S)(S)OP(=O)(O)O)[C@@H](O)[C@H]2O)c(=O)[nH]1` (some centres not stated), for which the inhibition in experiment [1], in experiment [2] and in experiment [4] was 15% throughout. For the same molecule, the result in experiment [3] was inactive.

Consider `O=c1ccn([C@@H]2O[C@H](COP(=S)(S)OP(=O)(O)CP(=O)(O)O)[C@@H](O)[C@H]2O)c(=O)[nH]1` (some centres not stated), for which the inhibition in experiment [1], in experiment [2] and in experiment [4] was 15% in each case. For the same molecule, in experiment [3], the result was inactive.

Consider `O=c1ccn([C@@H]2O[C@H](COP(=S)(S)OP(=O)(O)OP(=O)(O)O)[C@@H](O)[C@H]2O)c(=O)[nH]1` (some centres not stated), for which the inhibition result in experiment [1], in experiment [2] and in experiment [4] was “inactive” each time. Besides, the result in experiment [3] was inactive.

What is called inhibition is the share of the control response that was lost under treatment.

Values taken from ChEMBL document CHEMBL4177769, “Highly Selective and Potent Ectonucleotide Pyrophosphatase-1 (NPP1) Inhibitors Based on Uridine 5'-Pα,α-Dithiophosphate Analogues” (J Med Chem, 2018).
